Avidin bead fluor: avidin bead compound fluorescence profile; Avidin beads, compound fluorescence 488/530 nm, flow cytometry; stronger effect = higher value; 220,000 compounds, 0.38% hits; fluorescence (KMESF) at 10 µM; in the data active = fluorescence above about 47
ABCG2 inh: inhibitors of human ABCG2 transporter, ABCB1 counter-screen. Q9UNQ0. 190,000 compounds, 0.1% hits. IgMXP3 cells, JC-1 efflux, flow cytometry. inhibition, % at 6.6 µM;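 active = inhibition above 80%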
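material = IgMXP3 (ABCG2) plus far-red-tagged CCRF-Adr (ABCB1) cells | amount = 3 million cells/mL, equal mix of both lines | also added = JC-1 transporter substrate | dosing = one concentration, 6.6 µM final | schedule = 10 min at 25 °C | measured by = flow cytometric JC-1 green MFI at 530 nm | read-out basis = percent efflux inhibition, scaled nicardipine 100% to DMSO 0%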
GSH bead fluor: compound fluoresces at 488/530 nm on GSH beads; GSH beads flow cytometry, compound fluorescence 488/530 nm; stronger effect = higher value; fluorescence (KMESF) at 10 µM; 190,000 compounds, 0.25% hits; AID 1776; in the data active = fluorescence above about 89;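 note: glutathione beads carrying GST-tagged Bcl family fusion proteins plus one bare bead set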
Lmaj promast: reduces viability of Leishmania major promastigotes; 200,000 compounds, 9% hits; inhibition, % at 10 µM; AID 1063; resazurin fluorescence viability;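 note: promastigotes grown with compound for 44 hours at 28 °C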
PKD1 kinase inh: PKD1 (human) kinase inhibition | Q15139 | PKD1 kinase fluorescence polarization assay | inhibition, % (no concentration beside the values) | 200,000 compounds, 0.056% hits | AID 797
ABCB1 inh: human ABCB1 inhibition, ABCG2 as counter-screen; CCRF-Adr cells, JC-1 efflux, flow cytometry; inhibition, % at 6.6 µM; 190,000 compounds, 0.067% hits; in the data active = inhibition above about 40%;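 note: higher value means more JC-1 retained so stronger ABCB1 efflux block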
Numbers stand for hits; n = inactive; x = not tested or not shown. The full list was thinned out, with hits kept by preference. Cut-off read from the data, not from the text of the source, unless noted: active = inhibition above about 50%; inactive = the rest.

SMILES | Avidin bead fluor | ABCG2 inh | GSH bead fluor | Lmaj promast | PKD1 kinase inh | ABCB1 inh
N#Cc1nc(Cc2cccc3ccccc23)oc1NCCN1CCOCC1 | n | n | n | 72.2 | n | n
O=C1OC(C(=O)Nc2nccs2)Cc2ccccc21 (centres undefined) | n | n | n | n | n | n
N#CCCSc1ccccc1NC(=O)c1ccc(S(=O)(=O)N2CCCC2)cc1 | n | n | n | n | n | n
Cc1cc(C(=O)CSc2cccc[n+]2[O-])c(C)n1-c1ccccc1 | n | n | n | n | n | n
Cc1sc(NC(=O)COc2ccccc2)c(C#N)c1-c1ccccc1 | n | n | n | 57 | n | n
Clc1ccc(CN=C2Nc3ccccc3CS2)cc1 | n | n | n | n | n | n
COc1ccccc1NC(=S)N(CCc1nc2cc(C)c(C)cc2[nH]1)Cc1cccnc1 | n | n | n | 57 | n | n
O=C(NCc1cccnc1)Nc1ccc2c(c1)OCO2 | n | n | n | n | n | n
COc1ccc(Cl)cc1NC(=O)CN1CCC(n2nnc3cc(C)ccc32)CC1 | n | n | n | n | n | n
COc1ccccc1-n1c(=O)oc2ccc(Cl)cc2c1=O | n | n | n | n | n | n
CCCCN(CC)Cc1ccc(CNC(=O)Nc2ccc(F)cc2)o1 | n | n | n | 98 | n | n
Cc1nc(CN(C)Cc2nc(Cc3ccccc3Cl)no2)cs1 | n | n | n | n | n | n
Clc1ccccc1OCCn1ccnc1 | n | n | n | n | n | n
CCOC(=O)c1sc(NC(=O)CCN2CCN(CC)CC2)c(C(=O)OCC)c1C | n | n | n | 100 | n | n
O=C(/C=C/c1ccc(Cl)cc1Cl)Nc1ccncc1 | n | n | n | 95 | n | n
C=CCCC(=O)Nc1nc(C)c(-c2csc(Nc3cc(OC)ccc3OC)n2)s1 | n | n | n | n | n | n
O=S(=O)(/C=C/c1ccccc1)NCc1ccccc1Cl | n | n | n | n | n | n
COc1cccc(C2/C(=C(/O)c3cnn(-c4ccccc4)c3C)C(=O)C(=O)N2CCN(C)C)c1 (centres undefined) | n | n | n | n | n | n
CCN(CC)S(=O)(=O)c1ccc(C)c(NC(=O)Cn2cnc3cc([N+](=O)[O-])ccc3c2=O)c1 | n | n | n | 71.9 | n | n
Cc1cc(=O)oc2cc(OCc3nnc(-c4ccccc4Br)o3)ccc12 | 49 | n | n | n | n | n
O=C(COC(=O)c1cc(Br)ccc1Cl)NC(=O)NCc1ccccc1 | n | n | n | n | n | n
COc1ccc(Nc2nc(NC(C)(C)C)nc(N3CCOCC3)n2)c(OC)c1 | n | n | n | n | n | n
CC(=O)N1[C@H](Cc2ccccc2)C=C[C@]1(C)C(=O)NCc1ccccn1 | n | n | n | n | n | n
Cc1nc2ccccn2c1C(=O)CSc1cccc(Cl)c1 | n | n | n | n | n | n
COc1cc(C(=O)NCCCNc2ccc([N+](=O)[O-])cc2)cc(OC)c1OC | n | n | n | 77 | n | x
SMILES | Avidin bead fluor | ABCG2 inh | GSH bead fluor | Lmaj promast | PKD1 kinase inh | ABCB1 inh
COc1ccccc1CNS(=O)(=O)c1c(C)noc1C | n | n | n | n | n | n
CC(=O)c1c(C)n(-c2ccccc2)c2ccc(OCC(O)CN3CCOCC3)cc12 (centres undefined) | n | n | n | n | n | n
CC(=O)N(C)c1ccc(NC(=O)/C=C/c2ccccc2Cl)cc1 | n | n | n | 60 | n | n
NS(=O)(=O)c1ccc(NC(=S)NCC2CCCO2)cc1 (centres undefined) | n | n | n | 55.0 | n | n
CCC(=O)Oc1ccc(C(=O)Nc2ccc3c(c2)C(=O)N(C2CCCCC2)C3=O)cc1 | n | n | n | n | n | n
Cc1ccc(-n2c(C)cc(C=C3C(=O)CC(C)(C)CC3=O)c2C)cc1 | n | n | n | 98 | n | n
CCOC(=O)c1ccc(NC(=O)c2cn(-c3ccccc3)nc2-c2ccncc2)cc1 | n | n | n | n | n | n
Cc1cccn2c(=O)c3cc(C(N)=S)c(=N)n(CCCOC(C)C)c3nc12 | n | n | n | 87 | n | n
COc1ccc(/C=N/N2CCOCC2)cc1COc1ccc(Cl)cc1 | n | n | n | 87 | n | n
COc1cc(C#CC#CCN2CCCCC2)ccc1O | n | n | n | 86.3 | n | n
CCCCN1C(=O)/C(=C/C=C2/CC(C)(C)CN2C)SC1=S | n | n | n | 59 | n | n
O=C(Cc1c(Cl)cccc1Cl)Nc1cccc(S(=O)(=O)N2CCOCC2)c1 | n | n | n | n | n | n
CCCC(=O)Nc1nc(C)c(-c2csc(Nc3ccc(Cl)cc3)n2)s1 | n | n | n | n | n | n
CCn1c(SCc2nc(-c3cccs3)no2)nnc1-c1c[nH]c2ccccc12 | n | n | n | 72 | n | n
O=C(N/N=C/c1ccc([N+](=O)[O-])o1)c1cc(-c2ccc(-c3ccccc3)cc2)nc2ccccc12 | n | n | n | 100.3 | n | n
CCCCCOC(=O)Nc1ccc(S(=O)(=O)Nc2cccc([N+](=O)[O-])c2)cc1 | n | n | n | 62 | n | n
C=CCn1c(O)c(C2=c3ccccc3=NC2=O)sc1=Nc1ccc(O)cc1 | n | x | x | x | x | x
CC(=O)Nc1ccc(Nc2cc(C)nc3c(-c4ccccc4)cnn23)cc1 | n | n | n | 89 | n | n
CCC(CC)NC(=O)/C=C/c1ccccc1Cl | n | n | n | n | n | n
Cc1ccccc1CN1CCN(S(=O)(=O)c2ccc(F)cc2)CC1 | n | n | n | n | n | n
COc1ccccc1NS(=O)(=O)c1cc(NC(=O)Nc2cccc(C)c2)ccc1N1CCCCC1 | n | n | n | n | n | n
O=C(COc1ccccc1)NC1CCCCC1 | n | n | n | n | n | n
CC(=O)Nc1ccc(NCN2C(=O)[C@@H]3[C@H]4CC[C@H](C4)[C@@H]3C2=O)cc1 | n | n | n | n | n | n
CN(c1ccccc1)S(=O)(=O)c1cccc(NC(=O)c2cc(=O)c3ccccc3o2)c1 | n | n | n | 80.5 | n | n
O=C(NCc1ccco1)N1c2ccccc2Sc2ccccc21 | n | n | n | 62.2 | n | n
SMILES | Avidin bead fluor | ABCG2 inh | GSH bead fluor | Lmaj promast | PKD1 kinase inh | ABCB1 inh
COc1ccc(/C=C/c2nc3cc(-c4ccccc4)ccc3o2)cc1O | n | n | n | 87 | n | n
COc1ccccc1-c1ccc(NC2CCCC2)nn1 | n | n | n | n | n | n
CCOC(=O)c1cnc2c(Cl)cc(Cl)cc2c1NCCOCCO | n | n | n | 96 | n | n
CCCCOC(=O)C[N+](C)(C)CCOC1CC2CCC1(C)C2(C)C (centres undefined) | n | n | n | 69 | n | n
Cc1cc(C)c(C(=O)/C=C/c2cccc3ccccc23)c(=O)[nH]1 | n | n | n | 99.9 | n | n
O=C(O)C1Nc2c(O)cc(Cl)c([N+](=O)[O-])c2C2C=CCC12 (centres undefined) | n | n | n | n | n | n

Screens (PubChem BioAssay)
